From PMC4134960 (Pharmacological research : the official journal of the …, 2014)
Read-outs that look alike come from different tables or passages of the source.

Columns and labels:
[1] = cited from earlier work; for PSA (polar surface area): ref Moreno-Sanz et al., 2013
wild-type MDCKII cells = test: Transepithelial transport in monolayers of wild-type MDCKII cells
FAAH [2] = target: T1, FAAH (Mus musculus, UniProt O08914); settings: cited from earlier work; for Brain ID50: inhibition of brain FAAH activity after systemic administration in mice, ref Moreno-Sanz et al., 2013
T1 sequence (O08914 1-579): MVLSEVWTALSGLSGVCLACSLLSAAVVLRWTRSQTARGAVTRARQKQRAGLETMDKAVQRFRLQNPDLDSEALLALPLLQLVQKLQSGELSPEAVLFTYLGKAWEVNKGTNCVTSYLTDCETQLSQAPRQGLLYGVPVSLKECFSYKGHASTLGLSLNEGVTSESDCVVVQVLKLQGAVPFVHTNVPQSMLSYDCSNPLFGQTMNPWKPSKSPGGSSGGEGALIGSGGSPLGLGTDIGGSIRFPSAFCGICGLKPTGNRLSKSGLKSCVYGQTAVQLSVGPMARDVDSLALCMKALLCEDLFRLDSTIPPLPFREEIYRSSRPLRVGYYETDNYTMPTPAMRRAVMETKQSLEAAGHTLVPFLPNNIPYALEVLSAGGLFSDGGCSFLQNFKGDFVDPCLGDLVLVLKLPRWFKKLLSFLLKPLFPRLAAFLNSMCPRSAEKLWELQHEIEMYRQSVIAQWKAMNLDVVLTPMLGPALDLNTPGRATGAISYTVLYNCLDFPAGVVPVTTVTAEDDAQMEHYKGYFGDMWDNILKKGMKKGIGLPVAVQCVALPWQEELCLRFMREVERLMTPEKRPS

[3] = Transepithelial transport in monolayers of wild-type MDCKII cells; settings: dog, MDCK, Ratio BA/AB (relative transport ratio), after 4h, 5 μM (compound 8: 1 μM)
human ABCB1 = human ABCB1 (Homo sapiens, UniProt P08183); test: Transepithelial transport in monolayers of MDCKII cells over-expressing ABCB1; settings: for A to B transport (percentage of drug appearing in the opposite compartment) / B to A transport (percentage of drug appearing in the opposite compartment) / Ratio BA/AB (relative transport ratio): MDCKII over-expressing ABCB1, after 4h, 5 μM (compound 8: 1 μM); for Vectorial transport by ABCB1 (in words): MDCKII transduced with human ABCB1
human ABCB1, sequence (P08183 whole entry): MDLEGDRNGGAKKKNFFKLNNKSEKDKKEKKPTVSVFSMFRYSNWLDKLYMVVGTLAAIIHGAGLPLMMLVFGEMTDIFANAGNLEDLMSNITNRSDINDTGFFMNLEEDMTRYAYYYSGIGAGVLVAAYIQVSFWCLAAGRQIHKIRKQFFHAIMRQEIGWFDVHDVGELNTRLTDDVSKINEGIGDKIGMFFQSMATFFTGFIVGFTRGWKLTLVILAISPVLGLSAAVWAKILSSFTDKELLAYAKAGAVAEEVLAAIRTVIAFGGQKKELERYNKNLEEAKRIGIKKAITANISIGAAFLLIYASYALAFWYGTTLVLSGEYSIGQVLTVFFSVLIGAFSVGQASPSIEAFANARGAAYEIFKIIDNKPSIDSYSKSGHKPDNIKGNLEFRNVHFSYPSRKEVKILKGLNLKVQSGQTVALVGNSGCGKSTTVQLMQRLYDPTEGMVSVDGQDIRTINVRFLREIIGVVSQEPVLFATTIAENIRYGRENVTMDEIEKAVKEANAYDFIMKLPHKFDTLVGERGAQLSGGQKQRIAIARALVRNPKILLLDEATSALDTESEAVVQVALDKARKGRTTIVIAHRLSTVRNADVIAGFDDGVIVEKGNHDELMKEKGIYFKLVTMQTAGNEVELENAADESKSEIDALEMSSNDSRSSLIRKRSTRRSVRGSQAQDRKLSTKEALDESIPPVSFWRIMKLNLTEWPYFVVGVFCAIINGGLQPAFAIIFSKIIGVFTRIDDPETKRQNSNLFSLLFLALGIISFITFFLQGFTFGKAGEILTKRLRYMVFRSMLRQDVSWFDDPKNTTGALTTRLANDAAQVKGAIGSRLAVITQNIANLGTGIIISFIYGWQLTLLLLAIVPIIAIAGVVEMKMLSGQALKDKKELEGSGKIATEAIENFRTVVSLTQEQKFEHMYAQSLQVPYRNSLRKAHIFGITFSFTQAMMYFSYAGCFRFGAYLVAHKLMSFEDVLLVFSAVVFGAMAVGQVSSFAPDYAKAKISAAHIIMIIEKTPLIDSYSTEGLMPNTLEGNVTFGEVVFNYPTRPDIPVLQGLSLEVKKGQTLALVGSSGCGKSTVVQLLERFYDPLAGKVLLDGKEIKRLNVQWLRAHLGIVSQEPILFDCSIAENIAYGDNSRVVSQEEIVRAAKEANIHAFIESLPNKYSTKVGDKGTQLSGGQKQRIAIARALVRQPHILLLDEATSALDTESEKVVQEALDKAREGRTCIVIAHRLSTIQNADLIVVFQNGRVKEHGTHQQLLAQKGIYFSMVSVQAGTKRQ

Abcg2 = target: T2, Abcg2 (Mus musculus, UniProt Q7TMS5); test: Transepithelial transport in monolayers of MDCKII cells over-expressing Abcg2; format: in vitro ADME, murine; settings: mouse, Ratio BA/AB (relative transport ratio), MDCKII over-expressing Abcg2, after 4h, 5 μM (compound 8: 1 μM)
T2 sequence (Q7TMS5 1-657): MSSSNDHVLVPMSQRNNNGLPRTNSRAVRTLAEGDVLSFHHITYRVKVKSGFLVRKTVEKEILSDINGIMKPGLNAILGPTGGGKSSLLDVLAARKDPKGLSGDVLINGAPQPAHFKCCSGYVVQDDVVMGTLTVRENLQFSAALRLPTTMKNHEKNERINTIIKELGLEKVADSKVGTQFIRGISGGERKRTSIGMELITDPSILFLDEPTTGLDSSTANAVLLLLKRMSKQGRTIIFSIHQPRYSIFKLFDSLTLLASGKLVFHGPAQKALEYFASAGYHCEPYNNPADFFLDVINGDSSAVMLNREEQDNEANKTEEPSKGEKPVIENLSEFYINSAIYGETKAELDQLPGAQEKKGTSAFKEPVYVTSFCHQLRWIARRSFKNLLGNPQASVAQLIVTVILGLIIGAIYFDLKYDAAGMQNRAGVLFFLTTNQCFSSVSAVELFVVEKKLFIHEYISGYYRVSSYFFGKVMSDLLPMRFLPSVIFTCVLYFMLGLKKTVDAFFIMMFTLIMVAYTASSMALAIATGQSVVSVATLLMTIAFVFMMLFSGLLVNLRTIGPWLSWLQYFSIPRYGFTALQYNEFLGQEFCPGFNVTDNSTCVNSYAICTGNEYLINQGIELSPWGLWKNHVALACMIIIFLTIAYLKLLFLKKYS

murine Abcg2 = target: T3, murine Abcg2 (Mus musculus, UniProt Q7TMS5); test: as above; format: in vitro ADME
T3 sequence (Q7TMS5 1-657): T2 sequence (Q7TMS5 1-657)

[4] = Brain-to-plasma ratio of URB937 in wild-type and transporter knockout mice; format: in vivo; settings: 5 mg/kg i.p., 1 h
Method in brief: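 Male 9-week FVB wild-type, Mdr1a/b−/−, Bcrp−/− and Mdr1a/b−/−-Bcrp−/− mice received the test compound i.p. in saline/PEG400/Tween-80 (18:1:1, v/v/v) at 10 mL/kg and were killed 1 h later. Plasma came from cardiac blood spun at 2000 × g for 20 min. Brain was homogenized in 50 mM Tris-HCl pH 7.5/0.32 M sucrose, spun at 1000 × g for 10 min at 4°C, and extracted with methanol/chloroform. Read-out by LC/MS on C18 (m/z 377). n = 3–4, mean ± SEM.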

FAAH [5] = target: T1, FAAH; format: in vivo, mice
Method in brief: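 Dosing was i.p. in saline/PEG400/Tween-80 (18:1:1), with kill at 1 h. Brain S1 fraction (1000 × g; 50 μg protein by BCA) was incubated 30 min at 37°C in 50 mM Tris-HCl pH 7.5 with 0.05% fatty acid-free BSA, 10 μM anandamide and [ethanolamine-3H]anandamide (10,000 cpm). The reaction was stopped with chloroform/methanol (1:1), and aqueous-phase radioactivity counted by scintillation. n = 3–4, mean ± SEM, ANOVA with Dunnett's test vs vehicle.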

[6] = after 4h, 5 μM (compound 8: 1 μM)
[7] = MDCKII over-expressing Abcg2, after 4h, 5 μM (compound 8: 1 μM)

SMILES: N.NC(=O)c1cccc(-c2cc(OC(=O)NC3CCCCC3)ccc2OS(=O)(=O)O)c1 [Compound 9]
- PSA (polar surface area) [1]: 117 Å^2
- Translocation in apical or basolateral direction (in words) (wild-type MDCKII cells): minimal translocation in either the apical or basolateral direction
- A to B transport (percentage of drug appearing in the opposite compartment) (wild-type MDCKII cells; [6]): 7.92 ± 0.41%
- B to A transport (percentage of drug appearing in the opposite compartment) (wild-type MDCKII cells; [6]): 7.49 ± 0.39%
- Brain ID50 (FAAH [2]): >75 mg/kg

SMILES: Cc1ccc(OC(=O)NC2CCCCC2)cc1-c1cccc(C(N)=O)c1 [Compound 8, cyclohexylcarbamic acid 3′-carbamoyl-6-methylbiphenyl-3-yl ester]
- PSA (polar surface area) [1]: 66 Å^2
- A to B transport (percentage of drug appearing in the opposite compartment) (wild-type MDCKII cells; [6]): 26.0 ± 1.52%
- B to A transport (percentage of drug appearing in the opposite compartment) (wild-type MDCKII cells; [6]): 27.3 ± 3.8%
- Ratio BA/AB (relative transport ratio) (wild-type MDCKII cells; [6]): 1.06 ± 0.15
- efflux ratio at 4 h [3]: ~1
- A to B transport (percentage of drug appearing in the opposite compartment) (human ABCB1): 20.7 ± 1.00%
- B to A transport (percentage of drug appearing in the opposite compartment) (human ABCB1): 35.8 ± 0.43%
- Vectorial transport by ABCB1 (in words) (human ABCB1): no significant vectorial transport
- efflux ratio at 4 h (Abcg2): ≥ 10
- A to B transport (percentage of drug appearing in the opposite compartment) (murine Abcg2; [7]): 5.59 ± 0.58 %
- B to A transport (percentage of drug appearing in the opposite compartment) (murine Abcg2; [7]): 64.8 ± 4.87%

SMILES: COc1ccc(OC(=O)NC2CCCCC2)cc1-c1cccc(C(N)=O)c1 [Compound 7]
- PSA (polar surface area) [1]: 74 Å^2
- A to B transport (percentage of drug appearing in the opposite compartment) (wild-type MDCKII cells; [6]): 29.3 ± 0.44%
- B to A transport (percentage of drug appearing in the opposite compartment) (wild-type MDCKII cells; [6]): 37.1 ± 1.48%
- A to B transport (percentage of drug appearing in the opposite compartment) (human ABCB1): 21.6 ± 0.55%
- B to A transport (percentage of drug appearing in the opposite compartment) (human ABCB1): 45.1 ± 3.61%
- Ratio BA/AB (relative transport ratio) (human ABCB1): 2.08 ± 0.11
- Vectorial transport by ABCB1 (in words) (human ABCB1): no significant vectorial transport
- A to B transport (percentage of drug appearing in the opposite compartment) (murine Abcg2; [7]): 7.29 ± 1.30 %
- B to A transport (percentage of drug appearing in the opposite compartment) (murine Abcg2; [7]): 98.8 ± 16.6%

SMILES: O=C(NC1CCCCC1)Oc1ccc(O)c(-c2cccc(C(=O)O)c2)c1 [Compound 4]
- PSA (polar surface area) [1]: 77 Å^2
- Translocation in apical or basolateral direction (in words) (wild-type MDCKII cells): minimal translocation in either the apical or basolateral direction
- A to B transport (percentage of drug appearing in the opposite compartment) (wild-type MDCKII cells; [6]): 4.93 ± 0.88%
- B to A transport (percentage of drug appearing in the opposite compartment) (wild-type MDCKII cells; [6]): 5.21 ± 0.42%
- Brain ID50 (FAAH [2]): 12 mg/kg

SMILES: CNC(=O)c1cccc(-c2cc(OC(=O)NC3CCCCC3)ccc2O)c1 [Compound 1]
- PSA (polar surface area) [1]: 73 Å^2
- A to B transport (percentage of drug appearing in the opposite compartment) (wild-type MDCKII cells; [6]): 21.7 ± 0.96%
- B to A transport (percentage of drug appearing in the opposite compartment) (wild-type MDCKII cells; [6]): 48.1 ± 2.33%
- A to B transport (percentage of drug appearing in the opposite compartment) (human ABCB1): 8.55 ± 1.79%
- B to A transport (percentage of drug appearing in the opposite compartment) (human ABCB1): 67.4 ± 14.5%
- A to B transport (percentage of drug appearing in the opposite compartment) (murine Abcg2; [7]): 6.99 ± 0.99 %
- B to A transport (percentage of drug appearing in the opposite compartment) (murine Abcg2; [7]): 69.8 ± 16.9%

SMILES: COc1ccc2c3c([nH]c2c1)[C@H](CC(C)C)N1C(=O)[C@H](CCC(=O)OC(C)(C)C)NC(=O)[C@@H]1C3 [Ko143, reference compound]
- Effect of inhibitor on translocation of all compounds (in words) (murine Abcg2; MDCKII over-expressing Abcg2, Ko143 1 μM): blocked

SMILES: CC(=O)c1cccc(-c2cc(OC(=O)NC3CCCCC3)ccc2O)c1 [Compound 3]
- PSA (polar surface area) [1]: 62 Å^2
- A to B transport (percentage of drug appearing in the opposite compartment) (wild-type MDCKII cells; [6]): 39.4 ± 0.54%
- B to A transport (percentage of drug appearing in the opposite compartment) (wild-type MDCKII cells; [6]): 46.8 ± 2.73%
- A to B transport (percentage of drug appearing in the opposite compartment) (human ABCB1): 39.8 ± 1.88%
- B to A transport (percentage of drug appearing in the opposite compartment) (human ABCB1): 57.6 ± 7.90%
- Ratio BA/AB (relative transport ratio) (human ABCB1): 1.44 ± 0.13
- Vectorial transport by ABCB1 (in words) (human ABCB1): no significant vectorial transport
- Brain ID50 (FAAH [2]): <1 mg/kg
- Transport substrate for Abcg2 (in words) (murine Abcg2; MDCKII over-expressing Abcg2): did not behave as a transport substrate for Abcg2
- A to B transport (percentage of drug appearing in the opposite compartment) (murine Abcg2; [7]): 24.5 ± 2.39 %
- B to A transport (percentage of drug appearing in the opposite compartment) (murine Abcg2; [7]): 30.5 ± 0.75%
- Ratio BA/AB (relative transport ratio) (murine Abcg2; [7]): 1.25 ± 0.13

SMILES: NC(=O)c1cccc(-c2cc(OC(=O)NC3CCCCC3)ccc2O)c1 [URB937, cyclohexylcarbamic acid 3′-carbamoyl-6-hydroxybiphenyl-3-yl ester]
- Brain-to-plasma ratio (in words) ([4]; Abcb1-deficient (Mdr1a/b−/−) mice): not significantly different from controls
- Brain-to-plasma ratio (in words) ([4]; Mdr1a/b−/−-Bcrp−/− mice): significantly increased
- PSA value [1]: ≥ 80 Å
- Effect on brain FAAH activity (in words) (FAAH [5]; Mdr1a/b−/−-Bcrp−/− mice, 5 mg/kg i.p.): drastically inhibited
- inhibition at 5 mg/kg (FAAH [5]; mouse, ip, read-out: Inhibition of brain FAAH): 26%
- Effect on brain FAAH activity (in words) (FAAH [5]; wild-type mice, 5 mg/kg i.p.): did not affect FAAH activity
- Effect on liver FAAH activity (in words) (FAAH [5]; wild-type mice, 5 mg/kg i.p.): completely blocked FAAH activity
- A to B transport (percentage of drug appearing in the opposite compartment) (wild-type MDCKII cells; [6]): 17.78 ± 2.12%
- B to A transport (percentage of drug appearing in the opposite compartment) (wild-type MDCKII cells; [6]): 44.3 ± 5.35%
- efflux ratio at 4 h [3]: ≥ 2
- A to B transport (percentage of drug appearing in the opposite compartment) (human ABCB1): 5.89 ± 1.33%
- B to A transport (percentage of drug appearing in the opposite compartment) (human ABCB1): 50.2 ± 4.02%
- Brain ID50 relative to dose needed to inhibit FAAH in liver (FAAH [2]; brain vs liver): 400 times
- Brain FAAH activity median effective dose (ID50) (FAAH [2]; brain): 40 mg/kg
- Brain ID50 (FAAH [2]): 40 mg/kg
- Liver FAAH activity ID50 (FAAH [2]; peripheral organs such as the liver): 0.1 mg/kg
- efflux ratio at 4 h (Abcg2): ≥ 10
- A to B transport (percentage of drug appearing in the opposite compartment) (murine Abcg2; [7]): 1.68 ± 0.12%
- B to A transport (percentage of drug appearing in the opposite compartment) (murine Abcg2; [7]): 25.9 ± 1.44%

SMILES: CN(C)C(=O)c1cccc(-c2cc(OC(=O)NC3CCCCC3)ccc2O)c1 [Compound 2]
- PSA (polar surface area) [1]: 65 Å^2
- A to B transport (percentage of drug appearing in the opposite compartment) (wild-type MDCKII cells; [6]): 25.6 ± 1.96%
- B to A transport (percentage of drug appearing in the opposite compartment) (wild-type MDCKII cells; [6]): 43.1 ± 4.48%
- A to B transport (percentage of drug appearing in the opposite compartment) (human ABCB1): 8.86 ± 0.95%
- B to A transport (percentage of drug appearing in the opposite compartment) (human ABCB1): 58.6 ± 3.85%
- Ratio BA/AB (relative transport ratio) (human ABCB1): 6.65 ± 0.36
- Brain ID50 (FAAH [2]): 5 mg/kg
- A to B transport (percentage of drug appearing in the opposite compartment) (murine Abcg2; [7]): 6.95 ± 0.42 %
- B to A transport (percentage of drug appearing in the opposite compartment) (murine Abcg2; [7]): 91.0 ± 12.7%
